Key:
BV-2 [1] = assay: Antiinflammatory activity in mouse BV2 cells assessed as inhibition of LPS-induced nitric oxide production incubated for 24 hrs by Griess assay; assay type: functional, cell-based; details: BV-2, 24 h
How it was run: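 NO output from murine microglial BV-2 cells was stimulated with lipopolysaccharide. IC50 values were derived from the inhibition of LPS-induced NO generation, and results come from three experiments. 2-Methyl-2-thiopseudourea sulfate (SMT) was the positive control.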

BV-2 [2] = assay: Cytotoxicity against mouse BV2 cells assessed as effect on cell survival by MTT assay; assay type: cell-based

SMILES | IC50 (BV-2 [1]) [µM] | Activity (BV-2 [2])
CSC(=N)N | 2.9 | –
CC(C)c1cc2c(c(O)c1O)C[C@@]1(O)CCCC(C)(C)[C@@H]1CC2 | 10.6 | Non-Toxic
CC1=CC[C@@H]2[C@@H]3C[C@H]1[C@@]2(C)[C@@H](O)C[C@@H]3C(C)C | 92.9 | Non-Toxic
CC(=O)O[C@H]1CC(C)(C)C2=C(O)C(=O)c3cc(C(C)C)c(O)c(O)c3[C@@]2(C)C1 | 26.5 | Non-Toxic
CC(=O)O[C@H]1CC(C)(C)[C@@H]2CC[C@@]34C=C(C(C)C)C(=O)C(O)=C3[C@@]2(CO4)C1 | 5.7 | Non-Toxic

More lines, main results first:

IC50 (BV-2 [1]) [µM] | SMILES | Activity (BV-2 [2])
> 30 | CO[C@H]1O[C@H]2CC[C@@]13c1c(cc(C(C)C)c(O)c1O)CC[C@H]3C2(C)C | Non-Toxic
> 30 | CC(=O)O[C@H]1CC(C)(C)[C@@H]2C[C@@H]3OC[C@@]2(C1)c1c3cc(C(C)C)c(O)c1O | Non-Toxic
47.6 | CC(=O)OC[C@@]1(O)CC[C@@H]2[C@H]([C@H]3[C@H]1CC[C@]3(C)O)C2(C)C | Non-Toxic
38.9 | CC(=O)[C@H]1CC[C@@H]2[C@@H]1[C@H](C(C)C)CC[C@@]2(C)O | Non-Toxic
14.8 | CC(C)C1=C[C@@]23CC[C@H]4C(C)(C)C[C@H](O)C[C@]4(CO2)C3=C(O)C1=O | Non-Toxic
63.5 | CC(C)C1=CC[C@@]2(C)[C@H](O)CC[C@](C)(O)[C@@H]2C1 [OPLODIOL] | Non-Toxic
